Results as given in ChEMBL document CHEMBL5331142, “Novel 1,4-Dihydropyridines as Specific Binders and Activators of SIRT3 Impair Cell Viability and Clonogenicity and Downregulate Hypoxia-Induced Targets in Cancer Cells” (J Med Chem, 2023).
Active and inactive are the calls of the source. The calls are words filed in the database; no cut-off is given here.

Legend:
[1] = biological target: T1, NAD-dependent protein deacetylase sirtuin-3, mitochondrial (Homo sapiens) (UniProt Q9NTG7); test: Activation of N-terminal his-tagged human SIRT3 (114 to 380 residues) deacylation activity expressed in Escherichia coli at 10 uM using ACS2-acK642 as substrate in presence of NAD+ by NADH oxidation-coupled enzymatic assay; details: filed as activator
T1 sequence (whole entry): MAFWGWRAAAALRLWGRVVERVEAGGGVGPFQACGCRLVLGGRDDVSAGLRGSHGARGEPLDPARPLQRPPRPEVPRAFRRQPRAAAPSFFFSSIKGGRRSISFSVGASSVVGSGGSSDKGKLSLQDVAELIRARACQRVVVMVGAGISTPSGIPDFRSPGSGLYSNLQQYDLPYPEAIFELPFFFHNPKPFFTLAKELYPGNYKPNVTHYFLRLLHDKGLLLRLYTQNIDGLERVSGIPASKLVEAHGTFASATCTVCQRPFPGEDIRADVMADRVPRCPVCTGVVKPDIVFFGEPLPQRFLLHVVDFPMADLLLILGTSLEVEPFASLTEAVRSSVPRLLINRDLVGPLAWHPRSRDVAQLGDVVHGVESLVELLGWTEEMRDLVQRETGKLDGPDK
How it was run: (§1)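 Coupled PncA/GDH deacylation assay following NADPH oxidation to NADP+. 1.5 μM sirtuin, 50 μM substrate peptide, 100 μM NAD+, compound at 10 μM, 5% final DMSO. Isoform-specific physiological substrates: p53-acK381 (SIRT1), […] (SIRT2), ACS2-acK642 (SIRT3), CPS1-succK537 (SIRT5). Sirtuins expressed in E. coli, Ni-NTA purified, tag cleaved, then size-exclusion chromatography.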

[2] = biological target: T1, NAD-dependent protein deacetylase sirtuin-3, mitochondrial (Homo sapiens); test: Activation of N-terminal his-tagged human SIRT3 (114 to 380 residues) deacylation activity expressed in Escherichia coli at 100 uM using ACS2-acK642 as substrate in presence of NAD+ by NADH oxidation-coupled enzymatic assay
How it was run: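 Coupled PncA/GDH deacylation assay following NADPH oxidation to NADP+. 1.5 μM SIRT3 (E. coli-expressed, tag removed) with 50 μM ACS2-acK642 peptide and 100 μM NAD+, compound at 100 μM, 5% final DMSO.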

CAL-62 [3] = test: Downregulation of EPAS-1 expression in human CAL-62 cells at 1 uM incubated for 48 hrs under hypoxia condition by Western blot analysis; assay type: functional, cell-based
MDA-MB-231 [4] = test: Downregulation of HIF1alpha expression in human MDA-MB-231 cells at 1 uM incubated for 48 hrs under hypoxia condition by Western blot analysis; assay type: functional, cell-based
CAL-62 [5] = test: Downregulation of CA-IX expression in human CAL-62 cells at 1 uM incubated for 48 hrs under hypoxia condition by Western blot analysis; assay type: functional, cell-based
MDA-MB-231 [6] = test: Downregulation of CA-IX expression in human MDA-MB-231 cells at 1 uM incubated for 48 hrs under hypoxia condition by Western blot analysis; assay type: functional, cell-based
CAL-62 [7] = test: Downregulation of HIF1alpha expression in human CAL-62 cells at 1 uM incubated for 48 hrs under hypoxia condition by Western blot analysis; assay type: functional, cell-based
MDA-MB-231 [8] = test: Downregulation of EPAS-1 expression in human MDA-MB-231 cells at 1 uM incubated for 48 hrs under hypoxia condition by Western blot analysis; assay type: functional, cell-based
[9] = biological target: T2, NAD-dependent protein deacetylase sirtuin-3, mitochondrial (Homo sapiens, UniProt Q9NTG7); test: Binding affinity to N-terminal his-tagged human SIRT3 (114 to 380 residues) assessed as dissociation constant by SPR analysis
T2 sequence (Q9NTG7 whole entry): T1 sequence (whole entry)
How it was run: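 SPR with SIRT3 amine-coupled to the chip (sodium acetate pH 4.0; 1500–4000 RU). Analytes diluted to 200 μM in HBSP (20 mM Hepes, 150 mM NaCl, 0.005% P20; 2% DMSO), injected at 5, 10, 20, 40, 80 μM at 30 μL/min. Dissociation after 180 s. Reference chip lacked ligand. Apparent KD by Scatchard analysis. Run twice.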

[10] = biological target: T1, NAD-dependent protein deacetylase sirtuin-3, mitochondrial (Homo sapiens); test: Activation of human SIRT3 overexpressing in human MDA-MB-231 cells assessed as increase in GDH activity at 50 uM incubated for 4 hrs by absorbance assay; assay type: cell-based
How it was run: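 MDA-MB-231 cells exposed 4 h to 50 μM compound. 10^6 cells lysed in GDH assay buffer for 10 min on ice. Supernatant mixed with developer and glutamate, incubated 3 min at 37 °C, absorbance read at 450 nm with buffer blank subtracted. SIRT3-overexpressing MDA-MB-231 cells served as reference.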

CAL-62 [11] = test: Downregulation of HIF1alpha expression in human CAL-62 cells at 50 uM incubated for 48 hrs under hypoxia condition by Western blot analysis; assay type: functional, cell-based
How it was run: (§2)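 CAL-62 or MDA-MB-231 cells made hypoxic with 200 μM CoCl2 for 24 h, then treated with 50 μM compound for 48 h with CoCl2 retained. Lysates (15 or 50 μg protein) immunoblotted for HIF-1α, EPAS-1 or CA-IX with ACTB, ECL detection. 3-TYP (1 μM) as control.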

CAL-62 [12] = test: Anticancer activity against human CAL-62 cells assessed as reduction in cell viability at 50 uM incubated for 24 to 48 hrs under hypoxia condition by trypan blue exclusion assay; assay type: functional, cell-based; details: time 24-48 hrs, TDE = time-dependent effect
How it was run: (§3)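 CAL-62 cells in RPMI 1640 with 10% FBS, treated with 50 μM compound (DMSO) for 24 and 48 h. Hypoxia induced with 200 μM CoCl2, kept in the medium during treatment. Viable cells counted by 0.4% trypan blue staining on a hemocytometer.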

CAL-62 [13] = test: Inhibition of clonogenicity in human CAL-62 cells at 50 uM incubated for 24 to 48 hrs under normoxia condition by crystal violet staining based assay; assay type: functional; details: time 24-48 hrs
How it was run: (§4)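 CAL-62 cells at 80–90% confluence treated with 50 μM compound for 24 or 48 h, in normoxia or with 200 μM CoCl2 (hypoxia). 500 cells replated per 100 mm dish and grown about 7 days. Colonies fixed in 4% formaldehyde, stained with 0.5% crystal violet, and counted.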

[14] = biological target: T3, NAD-dependent protein deacetylase sirtuin-1 (Homo sapiens) (UniProt Q96EB6); test: Activation of N-terminal his-tagged human SIRT1 expressed in Escherichia coli at 10 uM using p53-acK381 as substrate in presence of NAD+ by NADH oxidation-coupled enzymatic assay; how it was run: as §1
T3 sequence (whole entry): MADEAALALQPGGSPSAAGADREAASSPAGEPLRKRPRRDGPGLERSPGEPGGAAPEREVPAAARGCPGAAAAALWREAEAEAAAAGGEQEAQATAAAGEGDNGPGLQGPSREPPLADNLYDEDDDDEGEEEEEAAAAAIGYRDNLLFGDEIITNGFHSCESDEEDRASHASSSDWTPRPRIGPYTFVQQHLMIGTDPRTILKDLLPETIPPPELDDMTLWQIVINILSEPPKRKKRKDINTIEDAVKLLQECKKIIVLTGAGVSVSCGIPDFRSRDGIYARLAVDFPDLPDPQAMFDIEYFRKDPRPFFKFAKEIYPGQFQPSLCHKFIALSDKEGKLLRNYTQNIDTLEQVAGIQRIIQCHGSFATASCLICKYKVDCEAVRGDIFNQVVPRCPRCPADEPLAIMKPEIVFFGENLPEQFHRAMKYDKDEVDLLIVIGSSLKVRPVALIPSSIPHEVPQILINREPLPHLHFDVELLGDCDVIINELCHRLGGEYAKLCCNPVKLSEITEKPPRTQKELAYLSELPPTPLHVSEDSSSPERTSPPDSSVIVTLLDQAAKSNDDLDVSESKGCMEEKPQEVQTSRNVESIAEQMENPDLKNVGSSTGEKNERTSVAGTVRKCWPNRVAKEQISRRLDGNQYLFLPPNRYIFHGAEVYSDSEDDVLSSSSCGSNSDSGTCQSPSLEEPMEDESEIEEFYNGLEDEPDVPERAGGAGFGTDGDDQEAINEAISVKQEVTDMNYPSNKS

[15] = biological target: T4, NAD-dependent protein deacetylase sirtuin-2 (Homo sapiens) (UniProt Q8IXJ6); test: Activation of N-terminal his-tagged human SIRT2 (43 to 356 residues) expressed in Escherichia coli at 10 uM using p53-acK381 as substrate in presence of NAD+ by NADH oxidation-coupled enzymatic assay
T4 sequence (whole entry): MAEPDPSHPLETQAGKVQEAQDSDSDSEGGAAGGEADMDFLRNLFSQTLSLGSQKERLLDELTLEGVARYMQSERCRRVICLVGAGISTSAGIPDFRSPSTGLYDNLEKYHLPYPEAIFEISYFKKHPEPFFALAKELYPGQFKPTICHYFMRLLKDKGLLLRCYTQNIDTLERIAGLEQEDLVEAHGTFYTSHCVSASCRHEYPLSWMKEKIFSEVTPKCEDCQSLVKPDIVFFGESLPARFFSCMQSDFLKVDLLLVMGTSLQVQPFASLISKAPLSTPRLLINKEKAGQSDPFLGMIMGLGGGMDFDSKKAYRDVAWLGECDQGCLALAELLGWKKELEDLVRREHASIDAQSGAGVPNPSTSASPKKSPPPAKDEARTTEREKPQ

CAL-62 [16] = test: Downregulation of CA-IX expression in human CAL-62 cells at 50 uM incubated for 48 hrs under hypoxia condition by Western blot analysis; assay type: functional, cell-based; how it was run: as §2
CAL-62 [17] = test: Inhibition of clonogenicity in human CAL-62 cells at 50 uM incubated for 24 to 48 hrs under hypoxia condition by crystal violet staining based assay; assay type: functional; details: time 24-48 hrs; how it was run: as §4
CAL-62 [18] = test: Anticancer activity against human CAL-62 cells assessed as reduction in cell viability at 50 uM incubated for 24 to 48 hrs under normoxia condition by trypan blue exclusion assay; assay type: functional, cell-based; details: time 24-48 hrs, TDE = time-dependent effect; how it was run: as §3
[19] = biological target: NAD-dependent protein deacylase sirtuin-5, mitochondrial (Homo sapiens) (UniProt Q9NXA8); test: Activation of N-terminal his-tagged human SIRT5 (34 to 302 residues) expressed in Escherichia coli at 10 uM using p53-acK381 as substrate in presence of NAD+ by NADH oxidation-coupled enzymatic assay
Chain of NAD-dependent protein deacylase sirtuin-5, mitochondrial (Homo sapiens) (Q9NXA8 37-310 limits assumed): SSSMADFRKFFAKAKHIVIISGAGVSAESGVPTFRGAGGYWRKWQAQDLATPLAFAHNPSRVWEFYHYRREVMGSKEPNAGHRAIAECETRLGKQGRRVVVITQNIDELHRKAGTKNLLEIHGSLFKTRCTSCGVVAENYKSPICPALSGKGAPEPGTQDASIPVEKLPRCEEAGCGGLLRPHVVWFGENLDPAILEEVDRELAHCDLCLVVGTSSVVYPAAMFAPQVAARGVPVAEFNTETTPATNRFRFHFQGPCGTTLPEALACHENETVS

SMILES | Activity [1] [%] | Activity ([2]; filed as activator) | further results
CCOC(=O)C1=CN(C(=O)c2ccc(Br)cc2)C=C(C(=O)OCC)C1c1ccccc1 | 120 | 184% | –
CCOC(=O)C1=CN(C(=O)c2cccs2)C=C(C(=O)OCC)C1c1ccccc1 | 120 | – | –
CCOC(=O)C1=CN(C(=O)c2ccc(F)cc2)C=C(C(=O)OCC)C1c1ccccc1 | 120 | 142% | –
CCOC(=O)C1=CN(C(=O)c2cccc(Cl)c2)C=C(C(=O)OCC)C1c1ccccc1 | 120 | 204% | –
CCOC(=O)C1=CN(C(=O)c2ccsc2)C=C(C(=O)OCC)C1c1ccccc1 | 120 | – | Activity [2]: inactive
CCOC(=O)C1=CN(C(=O)C2CCCCC2)C=C(C(=O)OCC)C1c1ccccc1 | 120 | Active | –
CCOC(=O)C1=CN(C(=O)c2ccco2)C=C(C(=O)OCC)C1c1ccccc1 | 120 | – | –
CCOC(=O)C1=CN(C(=O)c2cccc(F)c2)C=C(C(=O)OCC)C1c1ccccc1 | 120 | 196% | –
c1cncc(-c2cnn[nH]2)c1 | – | – | Activity (CAL-62 [3]): inactive; Activity (MDA-MB-231 [4]): inactive; Activity (CAL-62 [5]): inactive; Activity (MDA-MB-231 [6]): inactive; Activity (CAL-62 [7]): inactive; Activity (MDA-MB-231 [8]): inactive
CCOC(=O)C1=CN(C(=O)c2ccc(Cl)cc2)C=C(C(=O)OCC)C1c1ccccc1 | 120 | 237% | Kd [9]: 74 µM
CCOC(=O)C1=CN(C(=O)c2cccc(OC)c2)C=C(C(=O)OCC)C1c1ccccc1 | – | 217% | Kd [9]: 78 µM; Activity ([10]; filed as activator): Active; Activity (CAL-62 [11]): Active; Activity (CAL-62 [12]): Tde; inhibition at 50 µM (CAL-62 [13]): 53%; Activity [14]: inactive; Activity [15]: inactive; Activity (CAL-62 [16]): Active; inhibition at 50 µM (CAL-62 [17]): 53%; Activity (CAL-62 [18]): Tde; Activity [19]: inactive
CCOC(=O)C1=CN(C(=O)c2ccc(C#N)cc2)C=C(C(=O)OCC)C1c1ccccc1 | 120 | – | –
CCOC(=O)C1=CN(C(=O)c2ccccc2)C=C(C(=O)OCC)C1c1ccccc1 | 157 | 188% | –
CCOC(=O)C1=CN(C(=O)c2ccc(OC)cc2)C=C(C(=O)OCC)C1c1ccccc1 | 120 | – | Kd [9]: 72 µM; Activity [10]: inactive; Activity (CAL-62 [12]): Tde; Activity (CAL-62 [16]): Active; Activity (CAL-62 [18]): Tde
CCOC(=O)C1=CN(C(=O)c2cc(OC)c(OC)c(OC)c2)C=C(C(=O)OCC)C1c1ccccc1 | 128 | 269% | Activity ([10]; filed as activator): 175%
CCOC(=O)C1=CN(C(=O)c2cccc(Br)c2)C=C(C(=O)OCC)C1c1ccccc1 | 120 | 214% | –
CCOC(=O)C1=CN(C(=O)c2ccc([N+](=O)[O-])cc2)C=C(C(=O)OCC)C1c1ccccc1 | 120 | – | –
CCOC(=O)C1=CN(C(=O)Cc2ccccc2)C=C(C(=O)OCC)C1c1ccccc1 | 176 | Active | –
CCOC(=O)C1=CN(C(=O)c2cccc([N+](=O)[O-])c2)C=C(C(=O)OCC)C1c1ccccc1 | 120 | – | –
